{"source": "ChEMBL document CHEMBL5154683", "about": "“A 5-FU Precursor Designed to Evade Anabolic and Catabolic Drug Pathways and Activated by Pd Chemistry In Vitro and In Vivo” (J Med Chem, 2022)", "key": {"[1]": {"test": "Toxicity in female Wistar Han rat assessed as abnormal morphological changes in organs at 1000 mg/kg, po administered as single dose measured after 15 days", "format": "organism-based", "conditions": "in vivo, 360 h, time 15 day", "summary_of_the_method": "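Single oral dose of 1000 mg/kg in 10 mL/kg to male and female rats (n = 6), then 14 days of observation. Mortality and morbidity checked twice daily, with clinical observations and functional/neurobehavioral tests. Body weight recorded d1, d2, d5, d8, d11 and d14. Gross necropsy on d15.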"}, "[2]": {"test": "Prodrug conversion in PBS buffer assessed as mono-depropargylated intermediate formation by measuring retention time at 100 uM in presence of Pd-resin measured upto 1 hr by UPLC analysis", "format": "ADME", "summary_of_the_method": "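Prodrug (100 μM in PBS, pH 7.4) shaken at 1200 rpm, 37 °C with 1 mg/mL Pd resins (30 μm). Sampled at 10, 20, 40 min, 1, 3, 6, 24 and 48 h; analyzed by reverse-phase UPLC (C18, 60 °C, UV 254 nm), products identified by retention time against authentic standards.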"}, "HCT-116": {"tested_on": "HCT-116", "test": "Antiproliferative activity against human HCT-116 cells assessed as increase in cytotoxicity at 1 uM incubated for 5 days in presence of Pd-resin by PrestoBlue dye based assay", "format": "functional, cell-based", "conditions": "time 5.0 day"}, "[3]": {"test": "AUC (0 to infinity) in male Wistar Han rat at 10 mg/kg, po administered as single dose measured upto 24 hrs", "format": "ADME, organism-based", "design": "time < 24 hrs, dose 10 mg/kg, route po", "conditions": "in vivo", "summary_of_the_method": "(§1)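 Male jugular-vein-cannulated Wistar Han rats, 263–319 g, single dose. IV: 1 mg/kg as 2 mL/kg of 0.5 mg/mL in 5% DMSO/95% HPCD (20% w/v), not fasted. PO: 10 mg/kg as 5 mL/kg of 2 mg/mL suspension in 5% DMSO/95% tween 80/HPCD vehicle, fasted overnight. Serial cannula blood sampling 0.083/0.25–24 h (n = 3/route); parent quantified by QToF against calibration curve.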"}, "[4]": {"test": "Tmax in male Wistar Han rat at 10 mg/kg, po administered as single dose measured upto 24 hrs", "format": "ADME, organism-based", "conditions": "in vivo", "summary_of_the_method": "as §1"}, "[5]": {"test": "Mean residence time in female Wistar Han rat at 1000 mg/kg, po administered as single dose measured upto 24 hrs", "format": "ADME, organism-based", "conditions": "in vivo", "summary_of_the_method": "(§2)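 Single oral dose 1000 mg/kg in male and female rats, dosing volume 10 mL/kg (n = 6); animals observed 14 days with clinical checks, functional/neurobehavioral tests and body weight, necropsy on d15; exposure parameters from the toxicokinetic arm of this study.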"}, "[6]": {"test": "Toxicity in BALB/c nude mouse xenografted with human HCT-116 cells assessed as change in body weight at 75 to 150 mg/kg, po administered via oral gavage measured daily for 7 days", "format": "organism-based", "conditions": "in vivo, 168 h, dose 75-150 mg/kg, time 7 day", "summary_of_the_method": "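Female BALB/c nude mice, 6–7 weeks, inoculated s.c. with 5 × 10⁵ HCT116 cells in 1:1 Matrigel/PBS; at 200–300 mm³ randomized; Pd resins (2 mg in 50 μL) injected intratumorally (groups 1–3), then oral gavage daily for 7 days with 150 or 75 mg/kg or vehicle; untreated group. Body weight daily, clinical signs twice daily.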"}, "BXPC-3": {"tested_on": "BXPC-3", "test": "Antiproliferative activity against human BxPC-3 cells assessed as increase in cytotoxicity at 1 uM incubated for 5 days in presence of Pd-resin by PrestoBlue dye based assay", "format": "functional, cell-based", "conditions": "time 5.0 day", "summary_of_the_method": "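BxPC-3 (RPMI, 10% FBS, 2 mM glutamine) at 2500 cells/well, 48 h attachment, then fresh medium with 1 μM drug/prodrug ± 1 mg/mL Pd resins, 0.1% v/v DMSO, 5 d at 37 °C. Viability by PrestoBlue (10% v/v, 1 h, ex 540/em 590 nm), normalized to DMSO-treated cells; n = 3.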"}, "[7]": {"test": "Metabolic stability in rat hepatocytes assessed as half life at 3 uM by LC-MS/MS analysis", "format": "ADME, cell-based, Hepatocyte", "summary_of_the_method": "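Suspended hepatocytes (0.5 × 10⁶ cells/mL) in Williams E medium with 2 mM L-glutamine and 25 mM HEPES at 37 °C, compound added with 0.25% v/v DMSO after preincubation; aliquots quenched into methanol with internal standard at time points, centrifuged, supernatant analyzed by LC-MS/MS; two control compounds included.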"}, "[8]": {"test": "AUC (0 to infinity) in female Wistar Han rat at 1000 mg/kg, po administered as single dose measured upto 24 hrs", "format": "ADME, organism-based", "design": "time < 24 hrs, dose 1000 mg/kg, route po", "conditions": "in vivo", "summary_of_the_method": "as §2"}}, "note": "Calls of active or inactive are those of the source. The rule behind the calls is not given here."}
{"molecule": "C#CCOc1ncc(F)c(OCC#C)n1", "values": [{"measurement": "Activity", "setting": "[1]", "result": "Non-Toxic"}, {"measurement": "Retention_time", "setting": "[2]", "result": 0.98, "unit": "min"}, {"measurement": "Activity", "setting": "HCT-116", "result": "Active"}, {"measurement": "AUC(0-inf)", "setting": "[3]", "result": 6.19, "unit": "µg·h/mL"}, {"measurement": "Tmax", "setting": "[4]", "result": 0.25, "unit": "h"}, {"measurement": "MRT", "setting": "[5]", "result": 13.4, "unit": "h"}, {"measurement": "Activity", "setting": "[6]", "result": "Non-Toxic"}, {"measurement": "Activity", "setting": "BXPC-3", "result": "Active"}, {"measurement": "half-life at 3 µM", "setting": "[7]", "result": 6.97, "unit": "h"}, {"measurement": "AUC(0-inf)", "setting": "[8]", "result": 1470, "unit": "µg·h/mL"}]}
